PGC1a acetyl inh – PGC1a acetylation modulation, inhibitor mode; U2OS PGC1a acetylation, AlphaScreen anti-acetyl-lysine; with virally co-expressed GCN5 acetyltransferase; inhibition, % at 15.6 µM; 350,000 tested, 0.17% active; AID 651687;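 active = every replicate shows inhibition of at least 40%; inconclusive = mean inhibition at least 40% but some replicate below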;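 note: 0% = neutral control wells and 100% = positive control wells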
Xi reactivation – X-chromosome reactivation activator | 360,000 tested, 0.055% active | AID 743238 | activation, % at 7.58 µM | XiGFP mouse fibroblasts, % GFP-positive cells imaging, 3 d; cells co-treated with 5-aza-dC sensitizer; scaled so ellipticine positive control = 100%;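 active = mean normalized replicate activation at least 10% and every replicate at or above 10%; inconclusive = only one of the two criteria met; inactive = mean below 10% and not all replicates reach 10%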;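 note: 0% = median of on-plate neutral control wells and 100% = ellipticine 6 µM median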
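System: XiGFP fibroblasts, SV40-immortalized. Medium: DMEM plus 5-aza-dC sensitizer. Doses: single point. Timing: 3 d treatment, 15 min room-temperature fixation. Control set: ellipticine 6 µM.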
DENV2 CPE – DENV2-induced cell death inhibition. 350,000 tested, 1.7% active. DENV2-infected cells, cytopathic effect rescue, plate reader. AID 651640. CPE inhibition, % at 9.99 µM; in the data active = CPE inhibition above about 20%, passing the limit was not always enough; inconclusive = no clear call, values can overlap the other calls; tested in BHK-21 cells;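 note: 0% = median of neutral control wells and 100% = median of positive control wells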
F508del corr – CFTR F508del correction in bronchial cells | CFBE cells, YFP halide quenching; stimulated with forskolin plus potentiator P3; % fluorescence drop versus neutral controls | activity (quench increase), % at 7.58 µM | 350,000 tested, 0.36% active;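 active = mean added fluorescence quench of at least 8% versus neutral control, with both replicates also reaching 8%; inconclusive = only one of the mean or replicate conditions met; inactive = mean below 8% and not both replicates reaching 8%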;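 note: cells transiently co-express mutant CFTR-F508del with the halide-sensitive YFP; corrector assay measuring rescue of mutant channel to the surface after 24 h compound exposure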
FN deposit inh – fibronectin deposition inhibition. AH1F fibroblasts, Alexa488-fibronectin deposition fluorescence, overnight. inhibition, % at 12.6 µM. 350,000 tested, 0.086% active. AID 743247;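 active = mean inhibition across replicates of 30% or more, regardless of how many single replicates reach that level; inconclusive = mean under 30% yet at least half of replicates reach 30%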;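 note: positive control wells lacked labelled fibronectin entirely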
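Assay system: AH1F fibroblasts / Quantity: 10000 cells per well / Medium: DMEM plus 2% serum, read in PBS / Reagent: labelled fibronectin 24 nM / Dosing: single dose, pinned / Times: 1 h cell attachment, overnight exposure to compound and label / Signal: fluorescence, ex 485 nm, em 525 nm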
Cneo AK release – Cryptococcus neoformans lysis via adenylate kinase release; AID 651654; lysis activity, % at 15 µM; C. neoformans lysis, adenylate kinase release luminescence, 4 h; normalised: neutral wells 0, clomiphene wells 100; 360,000 tested, 0.2% active;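 active = mean lysis activity across replicates of at least 80%, whatever share of replicates individually reach that level; inactive = mean lysis activity below 80%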
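Material: C. neoformans cells | Amount: Yeast cell density of 5 × 10^6 cells/mL | Medium: Fresh YPD growth medium | Dosing: Single dose | Times: Static 4 h at 37 °C with compound, 1 h detection | Detection: AK luminescence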
* = called active by the depositor; ? = inconclusive; · = no result given. The list is not random: actives were taken first. Their share in the collection is about 1.9%.

SMILES	PGC1a acetyl inh	Xi reactivation	DENV2 CPE	F508del corr	FN deposit inh	Cneo AK release
COc1ccccc1-c1ccc2c(c1)O[C@@H](CN(C)C(=O)c1cccnc1)[C@H](C)CN([C@@H](C)CO)S2(=O)=O	8.1	-0.2	7.1	-2.3	·	83.8*
CCCSc1ccc([C@@H]2[C@H]3C(=O)N(CC)C(=O)[C@H]3[C@]3(C(=O)OC)CCCN23)cc1OC	·	1.0	102.2*	-1.4	1.1	-1.9
COCC(=O)Nc1ccc2c(c1)OC[C@@H](C)N(Cc1cccc(F)c1)C[C@H](C)[C@H](OC)CN(C)C2=O	6.6	0.1	35.5*	-1.5	3.8	17.1
Cc1[nH]c2ccccc2c1CC(=O)Nc1ccc(N(C)c2cccnc2)c(-c2ccc(F)c(F)c2)c1	·	0.0	83.5*	-1.5	-8.6	·
C[C@H]1CN([C@@H](C)CO)S(=O)(=O)c2ccc(C3=CCCCC3)cc2O[C@@H]1CN(C)C(=O)Cc1cccnc1	8.5	-0.1	-5.0	0.5	7.8	-2.0
Nc1ncn([C@H]2C[C@H](O)[C@@H](CO)O2)c(=O)n1	8.4	4.7	-3.4	0.6	1.1	-0.8
O=C(Cn1cccn1)N1CCCC(Nc2ccc(F)c(F)c2)C1 (configuration not stated)	-4.4	0.2	27.0*	0.3	2.8	1.2
C[C@@H]1CN([C@H](C)CO)C(=O)Cc2cc(NC(=O)CCCCCC(=O)Nc3ccccc3N)ccc2O[C@H]1CN(C)S(=O)(=O)c1cccs1	-1.2	0.2	?	0.8	-4.6	-4.5
Cc1c2ccncc2cc2c1[nH]c1ccccc12	5.1	0.1	1.3	11.6*	22.9	-0.8
C[C@H](CO)N1C[C@H](C)[C@@H](CN(C)Cc2ccccc2)Oc2c(cccc2N(C)C)C1=O	-0.3	-0.2	3.5	1.1	·	19.3
CCC(=O)Nc1ccc2c(c1)C(=O)N(C)[C@@H]1CC[C@H](CC(=O)N[C@@H](C)c3ccccc3)O[C@H]1CO2	-4.2	0.5	62.2*	1.8	4.1	23.4
COc1ccc(-c2cnc3c(NC(C)=O)cc(-c4ccccc4OC)cn23)cc1OC	-16.5	0.2	30.1*	3.6	2.0	-0.9
C[C@@H]1CN([C@H](C)CO)C(=O)c2cccc(NC(=O)C3CCOCC3)c2O[C@@H]1CN(C)Cc1ccc(C(F)(F)F)cc1	3.4	0.0	39.0*	-2.3	·	2.2
COc1ccc2c3c([nH]c2c1)[C@@H](CO)N(C(=O)NC(C)C)CC31CN(C(=O)NC(C)C)C1	·	0.4	46.9*	1.3	·	·
CNC[C@@H]1OCCCC[C@@H](C)Oc2ccc(NC(=O)CCC(F)(F)F)cc2C(=O)N([C@H](C)CO)C[C@H]1C	-2.0	-0.2	·	-2.1	·	·
C[C@H](CO)N1C[C@H](C)[C@H](CN(C)Cc2ccc(Oc3ccccc3)cc2)Oc2c(NC(=O)NC3CCCCC3)cccc2C1=O	6.6	-0.6	-0.4	6.5	13.0	8.0
O=C(C[C@H]1CC[C@@H]2[C@H](COC[C@@H](O)CN2C(=O)Cc2ccccc2)O1)NC1CCCC1	6.2	0.0	?	3.1	-0.3	0.3
COc1cccc(-c2ccc([C@H]3[C@@H](C#N)N(C(=O)c4ccccn4)[C@@H]3CO)cc2)c1	-7.1	0.1	13.1	-3.5	-4.3	0.7
C[C@@H]1CN([C@H](C)CO)C(=O)c2cc(NS(=O)(=O)c3cn(C)cn3)ccc2O[C@@H]1CN(C)C(=O)Nc1ccc2c(c1)OCO2	-3.9	0.1	-1.7	-1.3	·	0.8
COc1ccc(CN(C)C[C@@H]2Oc3c(NC(=O)Nc4ccc(OC)cc4)cccc3C(=O)N([C@H](C)CO)C[C@H]2C)cc1	23.5	0.1	41.8*	0.2	·	2.4
